Source: PubChem BioAssay
A selection: hits, their analogues and other compounds. The true share with any hit is near 5.1%.
STAT1 blocker: STAT1 signaling inhibition. inhibition, % at 5.5 µM. 200,000 compounds, 0.35% hits. NIH 3T3 STAT1-luciferase reporter, IFN-gamma, luminescence. AID 920;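 active = inhibition above a set limit, the mean inhibition across all tested compounds plus 3 SD, cut at about 34% in these data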
STAT1 activator: activators of IFN-gamma induced STAT1 signaling. NIH 3T3 STAT1-luciferase reporter, luminescence; 100% = IFN-gamma alone, no compound. activation (% of control), % at 5.5 µM. 200,000 compounds, 2.6% hits. AID 932;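 active = activation above the screen-wide mean activation plus 3 SD, cut at about 130% in these data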
STAT3 activator: activators of IL-6 induced STAT3 signaling; U3A cells, IL-6 STAT3-luciferase reporter, luminescence; 100% = signal with IL-6 EC80 alone; activation (% of control), % at 5.6 µM; 190,000 compounds, 0.91% hits;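 active = activation above the screen-wide mean of compound activation plus 3 SD, cut at about 130% in these data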
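Assay system – human STAT1-deficient U3A cells with stable STAT3-luciferase reporter · Also added – IL-6 (33 ng/mL) · Schedule – compound 1 h, then IL-6 6 h at 37 °C · Technique – reporter luminescence signal · Evaluation – % activation versus median of IL-6-stimulated wells · Benchmarks – IL-6-only wells as 100% reference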
STAT3 inh-1: inhibitors of IL-6 induced STAT3 signaling | U3A cells, IL-6 STAT3-luciferase reporter, luminescence; host cell line lacks STAT1 | inhibition, % at 5.5 µM | 190,000 compounds, 0.89% hits | AID 862;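 active = inhibition above the mean inhibition across all screened compounds plus 3 SD, cut at about 44% in these data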
NF-kB neuron act: compounds increasing NF-kB expression in human neuronal cells. NF-kB reporter expression; active compounds read high. fold change at 12.5 µM. 190,000 compounds, 1.6% hits. AID 1239; in the data active = fold change above about 3.3
APP 5'UTR act: activates APP 5'UTR luciferase reporter | AID 1276 | SH-SY5Y APP 5'UTR luciferase reporter, luminescence; zero percent = DMSO vehicle wells | activation, % at 2 µM | 190,000 compounds, 1% hits;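 active = activation above a set limit, based on mean plus 3 SD of controls, cut at about 140% in these data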
STAT3 inh-2: STAT3 inhibition, confirmation assay | shares compounds with STAT3 inh-1 | 1,200 compounds, 45% hits | U3A cells, IL-6 STAT3 luciferase reporter, luminescence; cell line lacks STAT1 | inhibition, % at 5.7 µM;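 active = inhibition above the hit cutoff computed for the primary STAT3 screen, cut at about 44% in these data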
NFkB inh 2: counter-screen for STAT3 inhibitors: NF-kappaB inhibition; shares compounds with STAT3 inh-1; HEK293T NF-kB luciferase reporter, TNF-alpha induced; inhibition, % at 5.7 µM; 1,200 compounds, 36% hits; AID 1308;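 active = inhibition above the mean of solvent-only control wells plus 3 SD, cutoff set per campaign, cut at about 13% in these data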
STAT1 inh 2: inhibits STAT1, counter-screen to STAT3 inhibitors; shares compounds with STAT3 inh-1; NIH 3T3 STAT1-luciferase reporter, IFN-gamma induced, luminescence; inhibition, % at 5.7 µM; 1,200 compounds, 27% hits; AID 1317;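 active = inhibition above the mean plus 3 SD of solvent-only control wells, limit set per screening run, cut at about 16% in these data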
Of the large screens only hits and unclear results are named; the others gave an inactive call (follow-up assays come after a bar, where shown).

O=C(Nc1ccc(S(=O)(=O)N2CCCC2)cc1)c1ccc(CN2CCOCC2)cc1	STAT3 inh-1 65 | STAT3 inh-2 52 | NFkB inh 2 15 | STAT1 inh 2 inactive
Cc1ccc(N=Cc2nc(-c3ccc(C)cc3)oc2O)cc1	none
Clc1ccc(-c2nnc(-c3ccccc3)o2)c(Cl)c1	STAT3 inh-1 59, NF-kB neuron act 5 | STAT3 inh-2 inactive | NFkB inh 2 inactive | STAT1 inh 2 inactive
COc1cc(C)c(Cl)cc1S(=O)(=O)NCc1ccncc1	STAT3 inh-1 70 | STAT3 inh-2 66 | NFkB inh 2 19 | STAT1 inh 2 21
O=c1oc2ccccc2cc1-c1nc2c(s1)CCCC2	STAT3 inh-1 74.2, APP 5'UTR act 187.8 | STAT3 inh-2 47.6 | NFkB inh 2 30.9 | STAT1 inh 2 inactive
CCCc1nnc(NC(=O)Cn2c(=O)oc3cc(Br)ccc32)s1	none
CC(=O)Nc1ccc(C(=O)NCCc2ccccc2)cc1	none
Cc1ccc(S(=O)(=O)NCc2ccncc2)cc1C	STAT3 inh-1 74 | STAT3 inh-2 76 | NFkB inh 2 26 | STAT1 inh 2 17
O=C(O)CCc1nnc(SCC(=O)Nc2cccc(C(F)(F)F)c2)[nH]c1=O	none
CC(=O)Nc1ccc(SCC(=O)c2cc(C)n(-c3ccccc3)c2C)cc1	STAT1 activator 140.9, STAT3 inh-1 44.5 | STAT3 inh-2 inactive | NFkB inh 2 inactive | STAT1 inh 2 inactive
COc1ccc(C(=O)Nc2ccccc2C(=O)N/N=C/c2ccco2)cc1	STAT3 inh-1 48.5 | STAT3 inh-2 inactive | NFkB inh 2 17.9 | STAT1 inh 2 20.0
CC1(C)CC(=O)/C(=C\c2cccc([N+](=O)[O-])c2)C(C)(C)N1	none
O=C(Nc1ccccc1)Nc1ccc2ocnc2c1	none
O=C(Nc1ccc(Br)cc1)c1ccc(F)c(S(=O)(=O)NCc2cccs2)c1	STAT3 inh-1 57.1 | STAT3 inh-2 68.7 | NFkB inh 2 16.9 | STAT1 inh 2 16.1
COc1cc(CC(=O)OCC(=O)Nc2sccc2C(N)=O)cc(OC)c1OC	STAT3 inh-1 58 | STAT3 inh-2 55 | NFkB inh 2 inactive | STAT1 inh 2 22
Cc1nc2ccccc2cc1OCc1ccccc1	STAT3 inh-1 69.4 | STAT3 inh-2 50.2 | NFkB inh 2 inactive | STAT1 inh 2 inactive
CC(C)c1ccc(NC(=O)C2CCCCC2C(=O)O)cc1 (stereo not drawn)	STAT3 inh-1 49.7 | STAT3 inh-2 inactive | NFkB inh 2 inactive | STAT1 inh 2 inactive
CSc1nc2ccc(NC(=O)c3nn(C(C)C)c(=O)c4ccccc34)cc2s1	none
O=C(Nc1ccc(Cc2ccncc2)cc1)c1ccc(S(=O)(=O)N2CCOCC2)cc1	STAT3 inh-1 70 | STAT3 inh-2 57 | NFkB inh 2 inactive | STAT1 inh 2 inactive
CCCCCCCC[n+]1c(C)n(-c2ccccc2)c2ccc(NC(C)=O)cc21	none
COc1ccc(-n2cc(C(=O)c3ccccc3O)cn2)cc1	STAT3 inh-1 65.4, NF-kB neuron act 3.94, APP 5'UTR act 236.3 | STAT3 inh-2 inactive | NFkB inh 2 inactive | STAT1 inh 2 inactive
Cc1cc(CN(C)C(=O)c2cc(COc3ccc4ncccc4c3)on2)on1	STAT3 inh-1 58 | STAT3 inh-2 56 | NFkB inh 2 19 | STAT1 inh 2 19
COc1ccccc1N1CCN(C(=O)c2ccc(Cn3c(=S)[nH]c4cc5c(cc4c3=O)OCO5)cc2)CC1	none
Cc1ccc(-c2cc(C(=O)NCCCN3CCOCC3)no2)cc1	STAT3 inh-1 56 | STAT3 inh-2 inactive | NFkB inh 2 inactive | STAT1 inh 2 inactive
O=C(N/N=C/c1cccnc1)C1CC1(c1ccccc1)c1ccccc1 (stereo not drawn)	none
Nc1nnc(SCC(=O)c2cccc([N+](=O)[O-])c2)s1	none
COc1c(O)ccc(C2NC(=O)NC(C)=C2C(=O)Nc2ccccc2C)c1[N+](=O)[O-] (stereo not drawn)	none
CCC(O)C1CCN(C(=O)c2cc(COc3ccc4ncccc4c3)on2)CC1 (stereo not drawn)	STAT3 inh-1 84 | STAT3 inh-2 84 | NFkB inh 2 29 | STAT1 inh 2 27
[O-]/C(=C(\C(=S)NCCN1CCOCC1)[n+]1ccccc1)c1ccc(Cl)s1	none
CCCCc1ccc(NC(=O)c2cnccn2)cc1	STAT3 inh-1 62, NF-kB neuron act 5.8, APP 5'UTR act 174 | STAT3 inh-2 inactive | NFkB inh 2 inactive | STAT1 inh 2 inactive
COc1ccccc1-n1c(CNc2ccc(F)cc2)nnc1SCC(=O)Nc1cc(C)on1	none
CC(C)c1ccc(NC(=O)c2csnn2)cc1	STAT1 activator 146.0, STAT3 inh-1 45.0, NF-kB neuron act 7.58 | STAT3 inh-2 inactive | NFkB inh 2 inactive | STAT1 inh 2 inactive
C=CCNc1nc2c(c(=O)n(C)c(=O)n2C)n1CCCCCC	STAT3 inh-1 54.4 | STAT3 inh-2 64.3 | NFkB inh 2 14.9 | STAT1 inh 2 29.7
CCOC(=O)C1(C)NC(c2ccccc2F)C2C(=O)N(CC)C(=O)C21 (stereo not drawn)	none
CC(/C=C1\SC(=S)N(CCCC(=O)Nc2ccc(C(=O)O)cc2)C1=O)=C\c1ccccc1	none
CN(C)S(=O)(=O)N1CCCC(C(=O)c2ccc(-c3ccccc3)c(F)c2)C1 (stereo not drawn)	none
Cc1cc(C)c(C(=O)CN2C(=O)NC3(CCCCCC3)C2=O)cc1C	none
COc1ccc(-c2nc(CCl)cs2)cc1	none
Cc1nc(C)c(C(=O)Nc2ncc([N+](=O)[O-])s2)o1	STAT3 inh-1 68 | STAT3 inh-2 inactive | NFkB inh 2 inactive | STAT1 inh 2 inactive
Nc1cccc(Oc2ccc([N+](=O)[O-])cc2)c1	none
O=S(=O)(c1ccc(F)cc1)n1ccc(-c2cccc(OCc3ccc(Cl)cc3Cl)c2)n1	none
O=[N+]([O-])c1ccc(N/N=C/c2sc(N3CCOCC3)nc2-c2ccccc2)c(S(=O)(=O)Nc2ccc(Cl)cc2)c1	STAT3 inh-1 80.9 | STAT3 inh-2 71.3 | NFkB inh 2 48.3 | STAT1 inh 2 53.8
Cc1onc(-c2ccccc2)c1C(=O)N(Cc1ccco1)Cc1cccs1	none
CCc1nc(Nc2ccc(OC)c(OC)c2)c2nnn(Cc3ccccc3Cl)c2n1	STAT3 inh-1 67.1 | STAT3 inh-2 57.8 | NFkB inh 2 17.1 | STAT1 inh 2 19.4
